Consider five compounds from ChEMBL document CHEMBL1148671, “Synthesis and antibacterial activity of C12 des-methyl ketolides” (2006).

Holding throughout (type): functional
Test [1] deals with Streptococcus pneumoniae. The experiment in a line: Antibacterial activity against erythromycin-resistant Streptococcus pneumoniae mef 5654 by broth microdilution method.
Test [2] relates to Enterococcus faecalis. The test can be described thus: Antibacterial activity against Enterococcus faecalis 29212 by broth microdilution method. The procedure, abridged: (§1)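 In vitro activity was read as the minimum inhibitory concentration (MIC) by broth microdilution and reported in μg/mL. The S. pneumoniae panel included erythromycin-resistant strains carrying mef or erm genes. Telithromycin and clarithromycin were run as comparators in every assay.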
A general note: Dilution methods test growth across graded concentrations, often in twofold steps.

The test system of test [3] is Streptococcus pneumoniae. The test can be described thus: Antibacterial activity against Streptococcus pneumoniae 49619 by broth microdilution method. In a few lines: as §1
The test system of test [4] is Staphylococcus epidermidis. The experiment in a line: Antibacterial activity against Staphylococcus epidermidis 14990 by broth microdilution method. In a few lines: as §1
Test [5] has as its system Staphylococcus aureus. The experiment in a line: Antibacterial activity against Staphylococcus aureus 33591 by broth microdilution method. The procedure, abridged:
as §1

The test system of test [6] is Haemophilus influenzae. The experiment in a line: Antibacterial activity against Haemophilus influenzae 2762 by broth microdilution method. The procedure, abridged:
as §1

For test [7], the system named is Streptococcus pneumoniae. The experiment in a line: Antibacterial activity against Streptococcus pneumoniae 297-749 by broth microdilution method. In a few lines:
as §1

Test [8] concerns Staphylococcus epidermidis. The experiment in a line: Antibacterial activity against Staphylococcus epidermidis f50654 by broth microdilution method. The procedure, abridged: as §1
In test [9] the test system is Haemophilus influenzae. The experiment in a line: Antibacterial activity against Haemophilus influenzae 49247 by broth microdilution method. The procedure, abridged: as §1
The subject of test [10] is Streptococcus pneumoniae. The test can be described thus: Antibacterial activity against erythromycin-resistant Streptococcus pneumoniae mef S 3427 by broth microdilution method.
Test [11] concerns Streptococcus pneumoniae. The test can be described thus: Antibacterial activity against Streptococcus pneumoniae 280-962 by broth microdilution method. In a few lines:
as §1

For another test, the system named is Streptococcus pyogenes. The test can be described thus: Antibacterial activity against Streptococcus pyogenes 8668 by broth microdilution method. In a few lines:
as §1

The subject of test [12] is Staphylococcus aureus. The test can be described thus: Antibacterial activity against Staphylococcus aureus 29213 by broth microdilution method. Conditions: ATCC29213. The procedure, abridged:
as §1

Test [13] relates to Streptococcus pneumoniae. The test can be described thus: Antibacterial activity against erythromycin-resistant Streptococcus pneumoniae erm 6849 by broth microdilution method.
For test [14], the system named is Enterococcus faecalis. The test can be described thus: Antibacterial activity against Enterococcus faecalis bc11148-2 by broth microdilution method. The procedure, abridged:
as §1

≈ marks a conversion by molar mass, not a printed value. A value given as a limit tells only on which side of the number the result lay.

As to `CC[C@H]1OC(=O)[C@H](C)C(=O)[C@H](C)[C@@H](O[C@@H]2O[C@H](C)C[C@H](N(C)C)[C@H]2O)[C@](C)(OC)C[C@@H](C)C(=O)[C@H](C)[C@@H]2[C@@H]1OC(=O)N2CCCCn1cnc(-c2ccc(Cl)nc2)c1`, the MIC was 0.78 µg/mL (≈ 0.937 µM) against Streptococcus pneumoniae [1]; at most 0.05 µg/mL in the test with Enterococcus faecalis [2]; at most 0.05 µg/mL in the test with Streptococcus pneumoniae [3]; 0.1 µg/mL (≈ 0.12 µM) in test [4]; above 50 µg/mL with Staphylococcus aureus [5]; 1.56 µg/mL (≈ 1.87 µM) against Haemophilus influenzae [6]. In addition, the MIC against Streptococcus pneumoniae [7] was at most 0.05 µg/mL; in test [8], 0.2 µg/mL (≈ 0.24 µM); in the test on Haemophilus influenzae [9], 6.25 µg/mL (≈ 7.51 µM); in the test on Streptococcus pneumoniae [10], 0.1 µg/mL (≈ 0.12 µM); against Streptococcus pneumoniae [11], at most 0.05 µg/mL; in the test on Streptococcus pyogenes, at most 0.05 µg/mL. Moreover, the figures for the MIC in the test on Staphylococcus aureus [12], in the test with Streptococcus pneumoniae [13] and with Enterococcus faecalis [14] were 0.2 µg/mL (≈ 0.24 µM), 0.4 µg/mL (≈ 0.481 µM) and 0.4 µg/mL (≈ 0.481 µM), respectively.
Take `CC[C@H]1OC(=O)[C@H](C)C(=O)[C@H](C)[C@@H](O[C@@H]2O[C@H](C)C[C@H](N(C)C)[C@H]2O)[C@](C)(OC)C[C@@H](C)C(=O)[C@H](C)[C@@H]2[C@@H]1OC(=O)N2CCCCn1cnc(-c2ccc(C)nc2)c1`: the MIC is 1.56 µg/mL (≈ 1.92 µM) in the test on Streptococcus pneumoniae [1]; 0.1 µg/mL (≈ 0.123 µM) in the test on Enterococcus faecalis [2]; at most 0.05 µg/mL in the test with Streptococcus pneumoniae [3]; 0.2 µg/mL (≈ 0.246 µM) in [4]; above 50 µg/mL in the test on Staphylococcus aureus [5]; 1.56 µg/mL (≈ 1.92 µM) in the test on Haemophilus influenzae [6]. In addition, the MIC is at most 0.05 µg/mL in the test on Streptococcus pneumoniae [7]; 0.2 µg/mL (≈ 0.246 µM) in test [8]; 3.13 µg/mL (≈ 3.85 µM) against Haemophilus influenzae [9]; 0.4 µg/mL (≈ 0.493 µM) against Streptococcus pneumoniae [10]; at most 0.05 µg/mL with Streptococcus pneumoniae [11]; at most 0.05 µg/mL in the test with Streptococcus pyogenes. Further, the results for the MIC against Staphylococcus aureus [12], with Streptococcus pneumoniae [13] and in the test on Enterococcus faecalis [14] were 0.2 µg/mL (≈ 0.246 µM), 50 µg/mL (≈ 61.6 µM) and 3.13 µg/mL (≈ 3.85 µM), respectively.
With `CC[C@H]1OC(=O)[C@H](C)C(=O)[C@H](C)[C@@H](O[C@@H]2O[C@H](C)C[C@H](N(C)C)[C@H]2O)[C@](C)(OC)C[C@@H](C)C(=O)[C@H](C)[C@@H]2[C@@H]1OC(=O)N2CCCCn1cnc(-c2cccnc2)c1`, the MIC was 1.56 µg/mL (≈ 1.95 µM) with Streptococcus pneumoniae [1]; 0.1 µg/mL (≈ 0.125 µM) in the test on Enterococcus faecalis [2]; at most 0.05 µg/mL with Streptococcus pneumoniae [3]; 0.78 µg/mL (≈ 0.977 µM) in [4]; above 50 µg/mL against Staphylococcus aureus [5]; 0.78 µg/mL (≈ 0.977 µM) against Haemophilus influenzae [6]. Moreover, the MIC in the test with Streptococcus pneumoniae [7] is at most 0.05 µg/mL; in test [8] it was 0.2 µg/mL (≈ 0.251 µM); against Haemophilus influenzae [9], 6.25 µg/mL (≈ 7.83 µM); against Streptococcus pneumoniae [10], 0.2 µg/mL (≈ 0.251 µM); with Streptococcus pneumoniae [11], at most 0.05 µg/mL; in the test with Streptococcus pyogenes, at most 0.05 µg/mL. Also, the results for the MIC against Staphylococcus aureus [12], in the test on Streptococcus pneumoniae [13] and in the test on Enterococcus faecalis [14] were 0.2 µg/mL (≈ 0.251 µM), 0.2 µg/mL (≈ 0.251 µM) and above 50 µg/mL, respectively.
With `CC[C@H]1OC(=O)[C@H](C)C(=O)[C@H](C)[C@@H](O[C@@H]2O[C@H](C)C[C@H](N(C)C)[C@H]2O)[C@](C)(OC)C[C@@H](C)C(=O)[C@H](C)[C@@H]2[C@@H]1OC(=O)N2CCCCn1cnc(-c2ccc(F)nc2)c1`, the MIC is 0.78 µg/mL (≈ 0.956 µM) with Streptococcus pneumoniae [1]; at most 0.05 µg/mL against Enterococcus faecalis [2]; at most 0.05 µg/mL against Streptococcus pneumoniae [3]; 0.2 µg/mL (≈ 0.245 µM) in [4]; above 50 µg/mL in the test on Staphylococcus aureus [5]; 0.78 µg/mL (≈ 0.956 µM) against Haemophilus influenzae [6]. Also, the MIC was at most 0.05 µg/mL in the test on Streptococcus pneumoniae [7]; 0.78 µg/mL (≈ 0.956 µM) in [8]; 3.13 µg/mL (≈ 3.84 µM) in the test on Haemophilus influenzae [9]; 0.78 µg/mL (≈ 0.956 µM) against Streptococcus pneumoniae [10]; 0.2 µg/mL (≈ 0.245 µM) with Streptococcus pneumoniae [11]; at most 0.05 µg/mL against Streptococcus pyogenes. Also, the MIC in the test on Staphylococcus aureus [12] amounted to 0.2 µg/mL (≈ 0.245 µM); in the test on Streptococcus pneumoniae [13], 12.5 µg/mL (≈ 15.3 µM); against Enterococcus faecalis [14], 25 µg/mL (≈ 30.6 µM).
Regarding `CC[C@H]1OC(=O)[C@H](C)C(=O)[C@H](C)[C@@H](O[C@@H]2O[C@H](C)C[C@H](N(C)C)[C@H]2O)[C@](C)(OC)C[C@@H](C)C(=O)[C@H](C)[C@@H]2[C@@H]1OC(=O)N2CCCC(C)(C)n1cnc2ncccc21`, the MIC was 1.56 µg/mL (≈ 1.95 µM) with Streptococcus pneumoniae [1]; at most 0.05 µg/mL in the test on Enterococcus faecalis [2]; at most 0.05 µg/mL against Streptococcus pneumoniae [3]; 0.1 µg/mL (≈ 0.125 µM) in test [4]; above 50 µg/mL in the test on Staphylococcus aureus [5]; 1.56 µg/mL (≈ 1.95 µM) against Haemophilus influenzae [6]. In addition, the MIC with Streptococcus pneumoniae [7] was at most 0.05 µg/mL; in [8], 0.1 µg/mL (≈ 0.125 µM); with Haemophilus influenzae [9], 6.25 µg/mL (≈ 7.81 µM); with Streptococcus pneumoniae [10], 0.2 µg/mL (≈ 0.25 µM); in the test with Streptococcus pneumoniae [11], at most 0.05 µg/mL; with Streptococcus pyogenes, at most 0.05 µg/mL. The MIC against Staphylococcus aureus [12] came out at 0.2 µg/mL (≈ 0.25 µM); in the test on Streptococcus pneumoniae [13], 6.25 µg/mL (≈ 7.81 µM); in the test with Enterococcus faecalis [14], 1.56 µg/mL (≈ 1.95 µM).
